Consider twelve compounds from ChEMBL document CHEMBL1153903, “Tethered thiazolidinone dimers as inhibitors of the bacterial type III secretion system” (Bioorg Med Chem Lett, 2009).

This assay can be described thus: Inhibition of T3SS-dependent SipA secretion in Salmonella Typhimurium. Details: species or system Salmonella enterica subsp. enterica serovar Typhimurium. In short, it runs like this: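 Salmonella typhimurium type III secretion read out as secretion of the substrate SipA into culture supernatants. Supernatant proteins TCA-precipitated, resolved by SDS-PAGE and Western blotted with anti-SipA antibody; IC50 derived from the reduction in secreted SipA.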
What is called IC50 is the point on the concentration scale where inhibition reaches its midpoint. Higher therefore signals weaker potency in that assay. On to `COc1cc(/C=C2\S/C(=N\c3ccccc3)N(CCCCCCNCCN3C(=O)/C(=C/c4cc(OC)c(O)c(OC)c4)S/C3=N\c3ccccc3)C2=O)cc(OC)c1O`, for which 65 µM corresponded to half-maximal inhibition (IC50).

Compound `COc1cc(/C=C2\S/C(=N\c3ccccc3)N(CCCCCCNC(=O)CCCN3C(=O)/C(=C/c4cc(OC)c(O)c(OC)c4)S/C3=N\c3ccccc3)C2=O)cc(OC)c1O` displayed an IC50 of 17 µM.

On to `COc1cc(/C=C2\S/C(=N\c3ccccc3)N(c3ccccc3)C2=O)cc(OC)c1O`, for which the IC50 is 83 µM.

For `COc1cc(/C=C2\S/C(=N\c3ccccc3)N(CCCCCCNC(=O)CN3C(=O)/C(=C/c4cc(OC)c(O)c(OC)c4)S/C3=N\c3ccccc3)C2=O)cc(OC)c1O`, inhibition was half-maximal at 5 µM (IC50).

For the compound `COc1cc(/C=C2\S/C(=N\c3ccccc3)N(CCNC(=O)C3CCCN3C(=O)CN3C(=O)/C(=C/c4cc(OC)c(O)c(OC)c4)S/C3=N\c3ccccc3)C2=O)cc(OC)c1O` (configuration not stated), the midpoint of inhibition, the IC50, lay at 55 µM.

`COc1cc(/C=C2\S/C(=N\c3ccccc3)N(CC(=O)Nc3cccc(NC(=O)CN4C(=O)/C(=C/c5cc(OC)c(O)c(OC)c5)S/C4=N\c4ccccc4)c3)C2=O)cc(OC)c1O`: the IC50 came to 80 µM.

The compound `COc1cc(/C=C2\S/C(=N\c3ccccc3)N(CCN3CCN(CCN4C(=O)/C(=C/c5cc(OC)c(O)c(OC)c5)S/C4=N\c4ccccc4)CC3)C2=O)cc(OC)c1O` came in with an IC50 of 44 µM.

Compound `COc1cc(/C=C2\S/C(=N\c3ccccc3)N(CCCNC(=O)[C@H](Cc3ccc(-c4ccccc4)cc3)NC(=O)[C@H](CCCN)N3C(=O)/C(=C/c4cc(OC)c(O)c(OC)c4)S/C3=N\c3ccccc3)C2=O)cc(OC)c1O` gave an IC50 of 49 µM.

In turn, `COc1cc(/C=C2\S/C(=N\c3ccccc3)N(CCCNC(=O)CN3C(=O)/C(=C/c4cc(OC)c(O)c(OC)c4)S/C3=N\c3ccccc3)C2=O)cc(OC)c1O` displayed an IC50 of 48 µM.

`COc1cc(/C=C2\S/C(=N\c3ccccc3)N(CCCCNC(=N)NCCN3C(=O)/C(=C/c4cc(OC)c(O)c(OC)c4)S/C3=N\c3ccccc3)C2=O)cc(OC)c1O` yielded an IC50 of 47 µM.

`COc1cc(/C=C2\S/C(=N\c3ccccc3)N(CC(=O)Nc3ccccc3NC(=O)CN3C(=O)/C(=C/c4cc(OC)c(O)c(OC)c4)S/C3=N\c3ccccc3)C2=O)cc(OC)c1O` registered an IC50 of 22 µM.

The compound `COc1cc(/C=C2\S/C(=N\c3ccccc3)N(CCCNC(=O)[C@H](CCCNC(=N)N)NC(=O)CN3C(=O)/C(=C/c4cc(OC)c(O)c(OC)c4)S/C3=N\c3ccccc3)C2=O)cc(OC)c1O` came in with an IC50 of 48 µM.
